This note sets out measurements from ChEMBL document CHEMBL5661985, “In silico design of novel probes for the atypical opioid receptor MRGPRX2” (Nat Chem Biol, 2017).

Activity calls are given as the source filed them. No cut-off for these calls is given here.

Data set [1] has as its system HTLA. In words: Agonist activity at MRGPRX2 D184N mutant (unknown origin) expressed in HTLA cells assessed as induction of beta-arrestin 2 recruitment incubated for 18 to 24 hrs by PRESTO-Tango assay. It counts as cell-based. As to conditions: Homo sapiens, time 18-24 hrs. The method, boiled down: (§1)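 β-arrestin2 recruitment by PRESTO-Tango: HTLA cells transiently transfected (calcium phosphate) with codon-optimized MRGPRX2-Tango (WT or point mutant) or MRGPRB2-Tango, plated next day 20,000 cells/well on poly-L-lysine; drug in HBSS/20 mM HEPES/0.3% BSA pH 7.4 for 18–24 h; Bright-Glo luminescence (RLU); curves n=3 in triplicate, mutants n=4 in triplicate.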

In data set [2] the target is T1, Mas-related G-protein coupled receptor member X2 (Homo sapiens) (UniProt Q96LB1).
T1 sequence (whole entry): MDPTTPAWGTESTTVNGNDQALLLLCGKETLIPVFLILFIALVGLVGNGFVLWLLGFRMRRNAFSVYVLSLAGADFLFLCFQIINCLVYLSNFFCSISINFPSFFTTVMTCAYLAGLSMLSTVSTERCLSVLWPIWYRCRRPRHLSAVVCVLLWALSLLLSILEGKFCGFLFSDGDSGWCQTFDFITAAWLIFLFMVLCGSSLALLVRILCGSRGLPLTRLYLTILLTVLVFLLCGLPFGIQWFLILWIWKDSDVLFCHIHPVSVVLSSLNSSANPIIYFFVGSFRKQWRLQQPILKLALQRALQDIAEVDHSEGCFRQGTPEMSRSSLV
In words: Agonist activity at MRGPRX2 receptor in human LAD2 cells transfected with MRGPRX2 siRNA assessed as increase in degranulation incubated for 30 mins by beta-hexosaminidase assay. It counts as functional, cell-based. In short, it runs like this: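 LAD2 cells (1.2 million/well) transfected with 25 nM MRGPRX2 siRNA pool or non-targeting pool, 72 h; 200,000 cells taken for β-hexosaminidase assay with EC80 concentration of agonist, 30 min 37°C; knockdown checked by qRT-PCR on 1 million cells; fold change % degranulation versus DMSO; two-way ANOVA with Sidak test.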

In data set [3] the target is T2, Mas-related G-protein coupled receptor member X2 (Homo sapiens, UniProt Q96LB1).
T2 sequence (Q96LB1 whole entry): T1 sequence (whole entry)
Description: Agonist activity at N-terminal Flag-tagged human MRGPRX2 receptor expressed in tetracycline-induced FLP-IN/T-REX 293 cells assessed as increase in intracellular calcium release by FLIPR assay. The format is functional, cell-based. The note with it: read-out: EC50.

Data set [4] addresses T1, Mas-related G-protein coupled receptor member X2 (Homo sapiens). Description: Agonist activity at MRGPRX2 receptor in human LAD2 cells assessed as increase in degranulation incubated for 30 mins by beta-hexosaminidase assay. The format is functional, cell-based. The note with it: filed as agonist. The method, boiled down: (§2)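 β-Hexosaminidase release: LAD2 cells in fresh medium 18 h, washed in Tyrode's buffer pH 7.4, 10,000 cells/well; drug (single concentration or 8-point curve) added in triplicate, 30 min 37°C; supernatant and Triton X-100 lysate each reacted with NAG in citrate pH 4.5 for 90 min 37°C, stopped with carbonate pH 10, A405; % release = released/total ×100, minus vehicle.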

The target of data set [5] is Kappa-type opioid receptor (Homo sapiens, UniProt P41145). Description: Agonist activity at KOR (unknown origin) by Glo sensor assay. The format is functional.
Chain of Kappa-type opioid receptor (P41145 whole entry): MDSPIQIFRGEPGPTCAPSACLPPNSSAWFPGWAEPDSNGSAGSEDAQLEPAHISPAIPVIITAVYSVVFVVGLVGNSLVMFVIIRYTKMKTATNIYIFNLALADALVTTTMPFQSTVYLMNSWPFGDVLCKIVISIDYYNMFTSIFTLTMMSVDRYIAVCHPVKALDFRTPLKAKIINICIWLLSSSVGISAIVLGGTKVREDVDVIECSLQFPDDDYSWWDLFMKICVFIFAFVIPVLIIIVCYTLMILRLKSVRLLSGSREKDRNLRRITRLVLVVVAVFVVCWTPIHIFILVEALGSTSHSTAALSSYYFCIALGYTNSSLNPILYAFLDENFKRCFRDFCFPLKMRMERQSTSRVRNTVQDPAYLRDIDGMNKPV
For data set [6], the system named is HTLA. Description: Agonist activity at MRGPRX2 D184E mutant (unknown origin) expressed in HTLA cells assessed as induction of beta-arrestin 2 recruitment incubated for 18 to 24 hrs by PRESTO-Tango assay. It counts as cell-based. The note with it: Homo sapiens, time 18-24 hrs. The method, boiled down: as §1
Data set [7] relates to HTLA. In words: Agonist activity at MRGPRX2 E164Q mutant (unknown origin) expressed in HTLA cells assessed as induction of beta-arrestin 2 recruitment incubated for 18 to 24 hrs by PRESTO-Tango assay. The format is cell-based. As to conditions: Homo sapiens, filed as agonist, time 18-24 hrs. The method, boiled down: as §1
For data set [8], the target named is T2, Mas-related G-protein coupled receptor member X2. Description: Agonist activity at MRGPRX2 (unknown origin) expressed in HTLA cells assessed as induction of beta-arrestin 2 recruitment incubated for 18 to 24 hrs by PRESTO-Tango assay. The format is functional, cell-based. The note with it: read-out: pEC50 (converted).
Data set [9] concerns the target T1, Mas-related G-protein coupled receptor member X2 (Homo sapiens). In words: Agonist activity at MRGPRX2 receptor in human LAD2 cells assessed as increase in degranulation incubated for 30 mins in presence of naloxone by beta-hexosaminidase assay. It counts as functional, cell-based. In short, it runs like this:
as §2

Data set [10] is described as follows: Cytotoxicity against HTLA cells expressing MRGPRX2 (unknown origin) at 1 uM after 24 hrs. As to conditions: human. The format is toxicity, cell-based.

For `CC[C@H](C)[C@H](NC(=O)[C@H](CCCNC(=N)N)NC(=O)[C@H](CCCNC(=N)N)NC(=O)[C@H](CC(C)C)NC(=O)[C@H](Cc1ccccc1)NC(=O)CNC(=O)CNC(=O)[C@@H](N)Cc1ccc(O)cc1)C(=O)N[C@@H](CCCNC(=N)N)C(=O)N1CCC[C@H]1C(=O)N[C@@H](CCCCN)C(=O)N[C@@H](CC(C)C)C(=O)N[C@@H](CCCCN)C(=O)O` [ANALOG OF DYNORPHIN A], the outcome (with HTLA [1]; in data set [2]; in the data set on HTLA [6]; in [9]) was inactive. Besides, the figures for the EC50 in [3], in data set [5] and in data set [8] were 1.1 µM, 6 pM and 30.2 µM, respectively. For the same compound, the outcome (in data set [4]; in the data set with HTLA [7]) was Active.

Regarding `C[C@@H]1C[C@H]2Cc3ncc(-c4ccc5c(n4)C[C@@H]4C[C@@H](C)C[C@]56NCCC[C@H]46)cc3[C@]3(C1)NCCC[C@H]23` [COMPLANADINE A], the EC50 in [3] is 18 µM; in data set [8], 0.692 µM. In addition, the Activity entry in data set [10] is given as “Toxic”.
